Series [1] can be described thus: AUC was measured from the graph plotted against blood plasma concentration and time at the dose of 300 uMol/kg,. The class given is ADME.
Series [2] has as its system Rattus norvegicus. The series is described as follows: Glucose levels were determined in an acute in vivo study for inhibition of gluconeogenesis in normal male Sprague-Dawley rats. The class given is functional. Also noted: concentration or dose not given beside the values. The method in brief:
(§1)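 Normal male Sprague-Dawley rats (200-300 g) fasted 18 h; five per group given compound by oral gavage at 100 µmol/kg in carboxymethylcellulose vehicle or vehicle alone. At 3 h, cardiac-puncture blood under brief CO₂ anesthesia; serum β-hydroxybutyrate (ketones) and glucose expressed as % of control; Student's t-test.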

In series [3] the test system is Rattus norvegicus. Nature of the series: In vivo percentage efficacy, measured as ability to decrease blood glucose percentage after 8.25 days. The class given is functional. Also noted: concentration or dose not given beside the values. In outline:
(§2)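 Rats (250-300 g) on high-fat purified diet, made diabetic by 40 mg/kg streptozotocin iv (tail vein) 3 days into diet. Selected by glucose criteria, including an oral glucose load (1.35 g/kg dextrose) after an 18 h fast. Dosed orally once daily at 70 µmol/kg in CMC for 11 days. Blood glucose taken 6 h post-dose (food removed). % efficacy: 100% = normalization to 60 mg/dL.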

Series [4] has as its system Rattus norvegicus. Nature of the series: In vivo percentage efficacy, measured as ability to decrease blood glucose percentage after 11.25 days. The class given is functional. Also noted: concentration or dose not given beside the values. In outline: as §2
Series [5] relates to Rattus norvegicus. The series is described as follows: Ketone levels were determined in an acute in vivo study for inhibition of gluconeogenesis in normal male Sprague-Dawley rats. The series is classed as functional. Also noted: concentration or dose not given beside the values. In outline: as §1
The test system of series [6] is Rattus norvegicus. The series is described as follows: Testes weight (treated)/body weight(treated)]/[testes weight(control)/body weight(control)] x 100 at a dose of 350 umol/kg/day. The series is classed as functional.
Series [7] deals with Rattus norvegicus. Nature of the series: Testes weight (treated)/body weight(treated)]/[testes weight(control)/body weight(control)] x 100 at a dose of 700 umol/kg/day. The series is classed as functional.
Series [8] is described as follows: AUC was measured from the graph plotted against blood plasma concentration and time at the dose of 150 uMol/kg,. The series is classed as ADME.
In series [9] the test system is Rattus norvegicus. The series is described as follows: In vivo percentage efficacy, measured as ability to decrease blood glucose percentage after 8.25 days in rats. The series is classed as functional. Also noted: concentration or dose not given beside the values. In outline:
as §2

Series [10] deals with Rattus norvegicus. Nature of the series: Testes weight (treated)/body weight(treated)]/[testes weight(control)/body weight(control)] x 100 at a dose of 700 uM/kg/day. The class given is functional.
Series [11] in a line: AUC was measured from the graph plotted against blood plasma concentration and time at the dose of 700 uMol/kg,. The class given is ADME.
Series [12] in a line: AUC was measured from the graph plotted against blood plasma concentration and time at the dose of 300 uMol/kg. The series is classed as ADME, cell-free.
A short description of series [13]: AUC was measured from the graph plotted against blood plasma concentration and time at the dose of 150 uMol/kg.
The test system of series [14] is Rattus norvegicus. Nature of the series: In vivo percentage efficacy was measured as ability to decrease blood glucose percentage after 11.25 days in rats. The series is classed as functional. In outline:
as §2

The term AUC denotes concentration integrated over time.

`COC(c1ccc(C(=O)O)cc1)C(C)(C)C` (centres undefined) had an AUC in series [1] of 1020 µg·h/mL. The Control in the series on Rattus norvegicus [2] is reported as less than 81%. The Efficacy in the series on Rattus norvegicus [3] is less than 23%; with Rattus norvegicus [4], less than 59%. The “Serum ketone level, % of control” value with Rattus norvegicus [5] is less than 17%.
For `CC(C)(C)C1(c2ccc(C(=O)O)cc2)OCCCO1` the same measures were 1400 µg·h/mL, 111%, less than 41%, less than 65% and less than 15%.
`CO/N=C(\OC(=O)c1ccc([C@@H](O)C(C)(C)C)cc1)c1ccc([C@H](O)C(C)(C)C)cc1` (relative stereo) showed an AUC in series [1] of 2370 µg·h/mL. In the series on Rattus norvegicus [2], the Control is less than 61%. Moreover, the “Serum ketone level, % of control” value in the series with Rattus norvegicus [5] is less than 17%.
On to `CC(C)(C)C(O)c1ccc(C(=O)O)cc1` (centres undefined), for which the values for the Control in the series with Rattus norvegicus [2] and with Rattus norvegicus [6] were less than 50% and less than 74%, respectively.
Compound `CC1(C)COC(c2ccc(C(=O)O)cc2)(C(C)(C)C)OC1` registered an AUC in series [1] of 263 µg·h/mL. The Control with Rattus norvegicus [2] is 105%. Besides, the “Serum ketone level, % of control” value in the series on Rattus norvegicus [5] is recorded as less than 18%.
In the series on Rattus norvegicus [7], `CC(C)(C)C(=O)c1ccc(C(=O)O)cc1` had a Control of less than 47%.
`CC(C)(C)C(=O)c1ccc(C(=O)O/C(=N\OCCO)c2ccc(C(=O)C(C)(C)C)cc2)cc1`: the AUC in series [1] is 565 µg·h/mL; in series [8], 122 µg·h/mL. Also, the Control in the series on Rattus norvegicus [2] came to 98%. The Efficacy in the series on Rattus norvegicus [4] and with Rattus norvegicus [9] was less than 92% in each case. The “Serum ketone level, % of control” value in the series with Rattus norvegicus [5] is less than 15%.
Consider `CO/N=C(\OC(=O)c1ccc(C(=O)C(C)(C)C)cc1)c1ccc(C(=O)C(C)(C)C)cc1`, for which the AUC in series [1] is 85 µg·h/mL; in series [11], 325 µg·h/mL. Also, the values for the Control in the series on Rattus norvegicus [2] and in the series on Rattus norvegicus [10] were 98% and 96%, respectively. Besides, the Efficacy is reported as less than 59% in the series with Rattus norvegicus [4] and less than 64% in the series with Rattus norvegicus [9]. The “Serum ketone level, % of control” value in the series on Rattus norvegicus [5] was less than 30%.
In turn, `C=CCOC(c1ccc(C(=O)O)cc1)C(C)(C)C` (centres undefined) registered a Control with Rattus norvegicus [2] of 107%. The same compound registered an AUC in series [12] of 941 µg·h/mL. In addition, in the series on Rattus norvegicus [5], the “Serum ketone level, % of control” value is given as less than 29%.
For the compound `Cc1ccc(C2(C(C)(C)C)OCCO2)cc1`, the Control with Rattus norvegicus [2] is less than 58%; in the series with Rattus norvegicus [7], less than 52%. Moreover, the exposure (AUC) in series [13] came out at 1510 µg·h/mL; in series [11], 3560 µg·h/mL. The Efficacy is less than 52% with Rattus norvegicus [3] and less than 64% with Rattus norvegicus [4]. Besides, in the series with Rattus norvegicus [5], the “Serum ketone level, % of control” value is reported as less than 12%.
Regarding `CC(C)(C)C(=O)c1ccc(C(=O)O/C(=N\OCCCC(=O)O)c2ccc(C(=O)C(C)(C)C)cc2)cc1`, the AUC in series [1] was 1630 µg·h/mL. In the series on Rattus norvegicus [2], this compound had a Control of less than 70%. Moreover, the “Serum ketone level, % of control” value with Rattus norvegicus [5] was less than 15%.
Regarding `CC(C)(C)C(=O)c1ccc(C(=O)N(C(=O)c2ccc(C(=O)C(C)(C)C)cc2)C(=O)c2cccnc2)cc1`, the Control in the series on Rattus norvegicus [2] and in the series with Rattus norvegicus [6] was 95% throughout. The Efficacy in the series on Rattus norvegicus [3] is listed as less than 73%; with Rattus norvegicus [4] it was less than 74%. This compound gave an exposure (AUC) in series [12] of 64 µg·h/mL. Moreover, the “Serum ketone level, % of control” value with Rattus norvegicus [5] is less than 46%.
In the case of `CC(C)(C)C(=O)c1ccc(C(=O)NC(=O)c2ccc(C(=O)C(C)(C)C)cc2)cc1`, the area under the curve (AUC) in [1] turned out to be 122 µg·h/mL; in series [11], 2670 µg·h/mL. The Control in the series on Rattus norvegicus [2] came out at 92%; in the series on Rattus norvegicus [7], 101%. In addition, the “Serum ketone level, % of control” value in the series with Rattus norvegicus [5] was less than 21%.
In the case of `CC(C)(C)O/N=C(\OC(=O)c1ccc(C(=O)C(C)(C)C)cc1)c1ccc(C(=O)C(C)(C)C)cc1`, the AUC in [1] was 55 µg·h/mL. Also, the results for the Control with Rattus norvegicus [2] and in the series on Rattus norvegicus [10] were less than 70% and 102%, respectively. Also, the Efficacy in the series with Rattus norvegicus [4] is reported as less than 98%; with Rattus norvegicus [9], less than 80%. In addition, the “Serum ketone level, % of control” value in the series with Rattus norvegicus [5] is less than 50%.
As to `CC(C)(C)C(=O)c1ccc(C(=O)NC(=O)c2ccc(F)cc2)cc1`, the AUC came out at 588 µg·h/mL in series [1] and 2570 µg·h/mL in series [11]. Also, the Control is given as less than 65% in the series on Rattus norvegicus [2] and less than 63% in the series with Rattus norvegicus [7]. In addition, the Efficacy in the series on Rattus norvegicus [3] is on record as less than 57%; in the series with Rattus norvegicus [4], less than 54%. For the same compound, the “Serum ketone level, % of control” value in the series on Rattus norvegicus [5] is listed as less than 13%.
In the case of `CC(C)O/N=C(\OC(=O)c1ccc(C(=O)C(C)(C)C)cc1)c1ccc(C(=O)C(C)(C)C)cc1`, the AUC in [1] amounted to 155 µg·h/mL; in [8] it was 94 µg·h/mL. Also, in the series on Rattus norvegicus [2], the Control is 94%. For the same compound, the results for the Efficacy with Rattus norvegicus [4] and with Rattus norvegicus [9] were less than 98% and less than 80%, respectively. The “Serum ketone level, % of control” value in the series on Rattus norvegicus [5] is reported as less than 41%.
Compound `CC(C)(C)C(=O)c1ccc(C2=N[C@@H](Cc3ccccc3)C(=O)O2)cc1` yielded an AUC in series [1] of 413 µg·h/mL. The Control in the series on Rattus norvegicus [2] is listed as less than 90%. In addition, in the series on Rattus norvegicus [5], the “Serum ketone level, % of control” value is listed as less than 21%.
As to `CC(C)(C)C(=O)c1ccc(C(=O)O/C(=N\OCC(=O)O)c2ccc(C(=O)C(C)(C)C)cc2)cc1`, the AUC in [1] was determined as 2030 µg·h/mL; in series [8] it was 1000 µg·h/mL. Moreover, the Control with Rattus norvegicus [2] is less than 63%. Besides, the values for the Efficacy in the series on Rattus norvegicus [4] and in the series on Rattus norvegicus [9] were less than 102% and less than 90%, respectively. Further, the “Serum ketone level, % of control” value with Rattus norvegicus [5] was less than 19%.
For the compound `CC(C)(C)[C@@H](O)c1ccc(C(=O)O)cc1`, the values for the Control in the series on Rattus norvegicus [2] and with Rattus norvegicus [6] were less than 42% and less than 59%, respectively. For the same compound, the figures for the Efficacy in the series on Rattus norvegicus [14] and in the series on Rattus norvegicus [9] were less than 63% and less than 64%, respectively. Further, the “Serum ketone level, % of control” value in the series on Rattus norvegicus [5] is on record as less than 23%.
Compound `CC(C)(C)C(=O)c1ccc(C(N)=O)cc1` registered a Control in the series on Rattus norvegicus [7] of less than 48%.
On to `CC(C)(C)C(=O)c1ccc(C2=NCCO2)cc1`, for which, in series [1], the exposure (AUC) was determined as 886 µg·h/mL. In the series on Rattus norvegicus [2], this compound yielded a Control of less than 74%. Also, the “Serum ketone level, % of control” value with Rattus norvegicus [5] is on record as less than 20%.
`CC(C)(C)C(=O)c1ccc(C(=O)N(CC(=O)O)C(=O)c2ccc(C(=O)C(C)(C)C)cc2)cc1`: the AUC in series [1] is 1080 µg·h/mL. Also, the Control in the series on Rattus norvegicus [2] is given as less than 56%. For the same compound, the Efficacy in the series with Rattus norvegicus [3] was less than 53%; in the series on Rattus norvegicus [4] it was less than 47%. Further, the “Serum ketone level, % of control” value with Rattus norvegicus [5] is reported as less than 6%.
In [1], `C=CCO/N=C(\OC(=O)c1ccc(C(=O)C(C)(C)C)cc1)c1ccc(C(=O)C(C)(C)C)cc1` showed an AUC of 158 µg·h/mL. The same compound gave a Control in the series with Rattus norvegicus [2] of 105%. Also, the figures for the Efficacy with Rattus norvegicus [4] and in the series on Rattus norvegicus [9] were less than 85% and less than 53%, respectively. The “Serum ketone level, % of control” value with Rattus norvegicus [5] was less than 43%.
For the compound `CC(C)(C)[C@H](O)c1ccc(C(=O)O)cc1`, the Control in the series on Rattus norvegicus [2] was 94%; in the series on Rattus norvegicus [6] it was less than 62%. The “Serum ketone level, % of control” value in the series on Rattus norvegicus [5] is less than 80%.
As for `COCCO/N=C(\OC(=O)c1ccc(C(=O)C(C)(C)C)cc1)c1ccc(C(=O)C(C)(C)C)cc1`, the AUC in series [1] came out at 1850 µg·h/mL. Also, the Control in the series with Rattus norvegicus [2] is given as less than 49%. The Efficacy with Rattus norvegicus [4] is listed as less than 108%; in the series on Rattus norvegicus [9] it was less than 109%. Moreover, in the series with Rattus norvegicus [5], the “Serum ketone level, % of control” value was less than 19%.
Turning to `CC(C)(C)C(=O)c1ccc(C(=O)N[C@@H](Cc2ccccc2)C(=O)O)cc1`, the values for the AUC in series [1] and in series [11] were 964 µg·h/mL and 2930 µg·h/mL, respectively. In the series with Rattus norvegicus [5], the “Serum ketone level, % of control” value is listed as less than 4%.

The values above are taken from ChEMBL document CHEMBL1132198, “Hypoglycemic prodrugs of 4-(2,2-dimethyl-1-oxopropyl)benzoic acid” (J Med Chem, 1999).
